Results reported in paper PMC4832855 (Cancer Science, 2016).
“And” between values parts separate entries of the source, which are not always exact repeats. Equal values may be shown once.

How the values were obtained:
AurA = AurA (Homo sapiens, UniProt O14965); assay: Kinase inhibition profiling at 100 nmol/L; format: biochemical
[1] = molecular target: kinase insert domain receptor (Homo sapiens, UniProt P35968); assay: Kinase inhibition profiling at 100 nmol/L; format: biochemical; conditions: read-out: Inhibition at 100 nmol/L
kinase insert domain receptor, sequence (P35968 20-1356): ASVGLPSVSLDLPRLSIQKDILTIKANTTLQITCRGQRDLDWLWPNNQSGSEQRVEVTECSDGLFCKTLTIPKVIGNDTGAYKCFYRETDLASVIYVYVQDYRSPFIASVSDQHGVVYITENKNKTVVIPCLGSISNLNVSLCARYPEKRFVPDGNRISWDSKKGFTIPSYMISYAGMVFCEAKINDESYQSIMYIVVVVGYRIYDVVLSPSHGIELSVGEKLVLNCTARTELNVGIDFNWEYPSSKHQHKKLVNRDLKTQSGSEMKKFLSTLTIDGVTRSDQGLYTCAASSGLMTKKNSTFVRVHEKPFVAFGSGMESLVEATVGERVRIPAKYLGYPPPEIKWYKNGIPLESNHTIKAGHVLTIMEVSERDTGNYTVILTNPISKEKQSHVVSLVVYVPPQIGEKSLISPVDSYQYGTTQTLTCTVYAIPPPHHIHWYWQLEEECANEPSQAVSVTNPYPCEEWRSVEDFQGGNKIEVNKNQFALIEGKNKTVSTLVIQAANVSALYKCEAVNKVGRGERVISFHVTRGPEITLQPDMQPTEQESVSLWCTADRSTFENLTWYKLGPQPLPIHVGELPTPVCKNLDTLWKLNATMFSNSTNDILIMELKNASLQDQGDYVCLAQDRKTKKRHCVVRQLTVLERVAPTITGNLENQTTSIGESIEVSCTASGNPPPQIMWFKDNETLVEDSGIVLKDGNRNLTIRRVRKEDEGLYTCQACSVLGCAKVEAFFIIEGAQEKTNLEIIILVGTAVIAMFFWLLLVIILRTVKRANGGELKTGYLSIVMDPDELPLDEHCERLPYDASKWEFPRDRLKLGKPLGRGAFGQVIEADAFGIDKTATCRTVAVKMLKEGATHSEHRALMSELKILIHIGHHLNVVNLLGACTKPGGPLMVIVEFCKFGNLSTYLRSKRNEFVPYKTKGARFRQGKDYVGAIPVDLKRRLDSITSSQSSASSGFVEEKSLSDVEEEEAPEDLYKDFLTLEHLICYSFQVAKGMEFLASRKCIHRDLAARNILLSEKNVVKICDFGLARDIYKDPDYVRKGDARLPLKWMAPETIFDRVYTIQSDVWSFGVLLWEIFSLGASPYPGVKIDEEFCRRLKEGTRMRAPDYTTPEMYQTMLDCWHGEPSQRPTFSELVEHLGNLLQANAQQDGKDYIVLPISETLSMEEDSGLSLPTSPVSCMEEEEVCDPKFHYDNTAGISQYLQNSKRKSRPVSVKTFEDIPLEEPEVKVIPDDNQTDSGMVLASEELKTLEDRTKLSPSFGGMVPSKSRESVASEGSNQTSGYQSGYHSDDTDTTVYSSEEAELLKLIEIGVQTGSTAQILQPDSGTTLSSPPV

[2] = Phase I first-in-human study: pharmacokinetics; format: in vivo; conditions: for half-life / concentration at 1 day / concentration at 28 day / Cmax / Tmax / Vd/F: human, plasma; for Cmax: C max; for Tmax: T max; for Vd/F: VZ/F
[3] = system: HT‐29/GFP human colon cancer cells; assay: Anti-proliferative activity; format: cell-based
Lck = Lck (Homo sapiens, UniProt P06239); assay: Kinase inhibition profiling at 100 nmol/L; format: biochemical; conditions: read-out: Inhibition at 100 nmol/L
Lck, sequence (P06239 whole entry): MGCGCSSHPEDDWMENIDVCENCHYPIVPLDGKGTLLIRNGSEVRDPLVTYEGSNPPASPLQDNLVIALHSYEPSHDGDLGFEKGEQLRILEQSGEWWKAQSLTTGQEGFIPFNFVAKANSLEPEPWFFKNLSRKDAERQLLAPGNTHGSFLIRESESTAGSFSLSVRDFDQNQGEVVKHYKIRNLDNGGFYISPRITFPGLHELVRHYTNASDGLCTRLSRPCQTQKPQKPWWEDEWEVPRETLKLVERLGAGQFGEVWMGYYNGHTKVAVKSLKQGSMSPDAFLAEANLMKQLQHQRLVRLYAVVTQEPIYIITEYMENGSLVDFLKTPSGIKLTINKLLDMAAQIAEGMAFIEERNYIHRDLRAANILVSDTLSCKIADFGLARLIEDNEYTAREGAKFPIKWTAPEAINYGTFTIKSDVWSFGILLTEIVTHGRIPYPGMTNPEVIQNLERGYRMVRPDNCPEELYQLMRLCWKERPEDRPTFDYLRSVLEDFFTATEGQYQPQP

p381 = assay: Kinase inhibition profiling at 100 nmol/L; format: biochemical, human; conditions: p381, 100 nmol/L
[4] = molecular target: fms‐like tyrosine kinase‐3 (Homo sapiens, UniProt P36888); assay: Kinase inhibition profiling at 100 nmol/L; format: biochemical; conditions: read-out: Inhibition at 100 nmol/L
fms‐like tyrosine kinase‐3, sequence (P36888 27-993): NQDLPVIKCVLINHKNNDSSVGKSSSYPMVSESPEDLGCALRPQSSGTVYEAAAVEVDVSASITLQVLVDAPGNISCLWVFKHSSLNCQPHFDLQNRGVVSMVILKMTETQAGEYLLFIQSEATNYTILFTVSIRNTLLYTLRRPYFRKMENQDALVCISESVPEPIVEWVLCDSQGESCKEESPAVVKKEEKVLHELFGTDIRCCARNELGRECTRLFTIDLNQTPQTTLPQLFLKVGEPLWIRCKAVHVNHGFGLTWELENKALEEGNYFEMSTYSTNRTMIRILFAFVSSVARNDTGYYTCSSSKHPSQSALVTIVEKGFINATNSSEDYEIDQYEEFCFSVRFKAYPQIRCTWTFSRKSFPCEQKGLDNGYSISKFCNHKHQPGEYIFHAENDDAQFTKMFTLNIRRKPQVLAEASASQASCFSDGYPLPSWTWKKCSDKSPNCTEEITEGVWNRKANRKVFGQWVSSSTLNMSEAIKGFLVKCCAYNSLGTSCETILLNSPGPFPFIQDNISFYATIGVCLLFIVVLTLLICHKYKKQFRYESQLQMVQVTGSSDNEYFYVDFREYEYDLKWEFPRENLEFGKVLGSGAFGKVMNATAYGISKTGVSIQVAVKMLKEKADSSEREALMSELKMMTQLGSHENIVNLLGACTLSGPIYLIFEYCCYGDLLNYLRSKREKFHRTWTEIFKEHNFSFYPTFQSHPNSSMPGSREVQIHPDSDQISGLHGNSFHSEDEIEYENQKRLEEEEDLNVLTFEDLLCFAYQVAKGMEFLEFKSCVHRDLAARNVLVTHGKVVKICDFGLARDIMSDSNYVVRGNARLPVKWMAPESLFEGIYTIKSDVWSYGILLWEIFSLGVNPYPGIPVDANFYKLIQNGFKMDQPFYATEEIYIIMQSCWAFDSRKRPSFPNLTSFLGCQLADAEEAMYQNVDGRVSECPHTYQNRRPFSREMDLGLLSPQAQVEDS

[5] = system: phosphorylation of AKT in HT‐29/GFP cells; assay: In vitro signal transduction assay; format: cell-based, human; conditions: same concentration ranges (up to 30 nmol/L)
How it was run: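 HT-29/GFP colon cancer cells in culture exposed to test compound, then stimulated with human IGF-1 or human insulin; receptor tyrosine phosphorylation and downstream signalling assessed across a concentration series.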

[6] = system: HT‐29/GFP human colon cancer cells; assay: Flow cytometric cell cycle analysis; format: cell-based
[7] = system: IGF‐1‐induced tyrosine phosphorylation of IGF‐R in HT‐29/GFP xenograft; assay: In vivo signal transduction assay; design: species or system mouse; conditions: 40 mg/kg oral, 2 hours before IGF-1
advanced solid tumors = assay: Phase I first-in-human study: response; format: in vivo
How it was run: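 Open-label phase I in patients with refractory advanced solid tumours; oral once daily after overnight fast for 28 days, 1-week observation, then continuous daily dosing; response assessed every 8 weeks by RECIST version 1.0.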

Met = Met (Homo sapiens, UniProt P08581); assay: Kinase inhibition profiling at 100 nmol/L; format: biochemical; conditions: read-out: Inhibition at 100 nmol/L
Met, sequence (P08581 25-1390): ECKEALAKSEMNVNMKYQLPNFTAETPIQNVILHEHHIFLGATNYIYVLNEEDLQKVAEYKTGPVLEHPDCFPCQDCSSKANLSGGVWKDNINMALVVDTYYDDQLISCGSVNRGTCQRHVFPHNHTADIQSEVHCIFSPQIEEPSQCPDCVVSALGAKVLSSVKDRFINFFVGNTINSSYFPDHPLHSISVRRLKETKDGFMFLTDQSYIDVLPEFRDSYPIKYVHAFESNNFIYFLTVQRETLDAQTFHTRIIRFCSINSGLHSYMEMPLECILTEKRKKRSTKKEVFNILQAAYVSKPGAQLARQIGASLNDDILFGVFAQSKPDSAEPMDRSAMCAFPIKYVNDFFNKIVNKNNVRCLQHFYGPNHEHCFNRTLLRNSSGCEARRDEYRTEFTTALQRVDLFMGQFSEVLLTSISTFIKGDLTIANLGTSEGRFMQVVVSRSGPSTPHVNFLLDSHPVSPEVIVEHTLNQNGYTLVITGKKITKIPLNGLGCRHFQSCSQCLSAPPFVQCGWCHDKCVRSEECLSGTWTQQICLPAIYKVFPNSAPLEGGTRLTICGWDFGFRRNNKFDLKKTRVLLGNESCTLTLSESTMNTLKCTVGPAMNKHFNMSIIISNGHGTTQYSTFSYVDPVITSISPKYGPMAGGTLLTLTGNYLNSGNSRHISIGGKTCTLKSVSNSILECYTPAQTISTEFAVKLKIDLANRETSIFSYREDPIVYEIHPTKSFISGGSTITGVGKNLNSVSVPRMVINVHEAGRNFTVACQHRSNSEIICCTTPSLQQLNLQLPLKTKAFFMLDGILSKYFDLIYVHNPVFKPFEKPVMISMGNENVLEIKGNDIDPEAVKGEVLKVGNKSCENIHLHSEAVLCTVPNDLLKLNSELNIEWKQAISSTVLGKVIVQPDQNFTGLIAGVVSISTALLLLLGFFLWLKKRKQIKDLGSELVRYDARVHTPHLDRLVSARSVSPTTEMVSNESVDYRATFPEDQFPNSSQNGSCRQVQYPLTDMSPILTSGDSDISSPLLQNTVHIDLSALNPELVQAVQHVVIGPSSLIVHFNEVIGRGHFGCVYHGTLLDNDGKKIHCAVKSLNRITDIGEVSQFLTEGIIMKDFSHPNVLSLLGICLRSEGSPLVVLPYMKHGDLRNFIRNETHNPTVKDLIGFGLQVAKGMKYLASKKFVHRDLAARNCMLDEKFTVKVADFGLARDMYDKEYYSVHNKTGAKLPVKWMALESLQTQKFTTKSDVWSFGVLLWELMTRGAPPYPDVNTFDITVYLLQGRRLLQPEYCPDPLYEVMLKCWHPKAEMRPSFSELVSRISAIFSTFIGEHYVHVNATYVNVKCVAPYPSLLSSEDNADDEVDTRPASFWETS

[8] = system: patients with advanced solid tumors; assay: Phase I first-in-human study: safety, tolerability, DLT, MTD; format: in vivo; conditions: 37.5 mg/day (n = 7)
How it was run: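 Open-label 3+3 dose-escalation/de-escalation; oral once-daily dosing under overnight fasting for 28 days, 1-week observation, then continuous; AEs graded by CTCAE v3.0 with attribution; DLTs included grade 3 fasting hyperglycemia, grade 3 non-fasting hyperglycemia >4 h, grade 4 hyperglycemia, grade ≥2 cardiac toxicity, other grade ≥3 non-hematologic events, grade 4 neutropenia >7 days, grade 4 thrombocytopenia.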

[9] = po, 37.5 mg/day, patients, oral 37.5 mg/day, Day 1 (n = 7), mean ± SD
[10] = po, 37.5 mg/day, patients, oral 37.5 mg/day, Day 28 (n = 5), mean ± SD
[11] = patients, oral 37.5 mg/day, Day 28 (n = 5), mean ± SD
[12] = patients, oral 50 mg/day, Day 28 (n = 4), mean ± SD

AurA, sequence (O14965 whole entry, the tested form may be a part): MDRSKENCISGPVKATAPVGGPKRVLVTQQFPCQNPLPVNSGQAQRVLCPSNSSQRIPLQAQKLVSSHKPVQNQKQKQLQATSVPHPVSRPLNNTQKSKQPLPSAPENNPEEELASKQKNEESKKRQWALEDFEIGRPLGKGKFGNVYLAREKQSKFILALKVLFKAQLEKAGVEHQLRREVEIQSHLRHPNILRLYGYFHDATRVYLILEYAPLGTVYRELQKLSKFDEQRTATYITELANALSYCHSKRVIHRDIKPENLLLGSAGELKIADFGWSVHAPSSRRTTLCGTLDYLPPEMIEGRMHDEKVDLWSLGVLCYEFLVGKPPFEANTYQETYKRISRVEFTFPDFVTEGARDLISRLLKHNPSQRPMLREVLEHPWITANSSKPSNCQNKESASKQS

SMILES: Cc1ccsc1C(=O)Nc1cc(CN2CCN(C(=O)CO)CC2)ccc1/C=C/c1n[nH]c2ccccc12 [KW‐2450]
- Inhibition at 100 nmol/L (AurA; AurA, 100 nmol/L): 99.5%
- inhibition at 0.1 µM (AurA; read-out: Inhibition at 100 nmol/L, AurA, 100 nmol/L): > 90%
- inhibition at 0.1 µM [1]: > 90%
- half-life ([2]; oral, 50 mg, Mean elimination half‐life, range across dose levels and day measured, patients, 37.5 and 50 mg, days 1 and 28): 9.74 to 13 h
- concentration at 1 day ([2]; po, 37.5 mg/day): 608 ng/mL
- concentration at 28 day ([2]; po, 37.5 mg/day): 890 ng/mL
- Cmax [2, 9]: 2330 ± 921 ng/mL
- Cmax [2, 10]: 2370 ± 1010 ng/mL
- Tmax [2, 9]: 2.29 ± 0.95 h
- Tmax [2, 10]: 1.99 ± 1.22 h
- Vd/F ([2]; po, 37.5 mg/day, patients, oral 37.5 mg/day, Day 1, n = 5, mean ± SD): 19.6 ± 2.91 L
- Vd/F ([2]; po, 37.5 mg/day, patients, oral 37.5 mg/day, Day 28, n = 4, mean ± SD): 23.7 ± 3.89 L
- half-life ([2]; po, 37.5 mg/day, t 1/2, patients, oral 37.5 mg/day, Day 1, n = 5, mean ± SD): 10.1 ± 3.08 h
- half-life ([2]; po, 37.5 mg/day, t 1/2, patients, oral 37.5 mg/day, Day 28, n = 4, mean ± SD): 9.74 ± 2.69 h
- concentration at 1 day ([2]; po, 50 mg/day): 671 ng/mL
- concentration at 28 day ([2]; po, 50 mg/day): 701 ng/mL
- Mean maximum plasma concentration, molar equivalent ([2]; patients, 37.5 mg/day, days 1 and 28): 3385 to 3440 nmol/L
- Mean elimination half‐life, range across dose levels and day measured ([2]; patients, 37.5 and 50 mg, days 1 and 28): 10 to 13 h
- C min (trough plasma concentration) ([2]; patients, oral 37.5 mg/day, Day 1 (n = 7), mean ± SD): 608 ± 679 ng/mL
- CL/F ([2]; patients, oral 37.5 mg/day, Day 1, n = 5, mean ± SD): 1.45 ± 0.53 L/h
- C min (trough plasma concentration) [2, 11]: 890 ± 1173 ng/mL
- CL/F [2, 11]: 1.56 ± 0.88 L/h
- R, accumulation ratio (AUC0–24 on day 28/AUC0–24 on day 1) [2, 11]: 1.57 and 1.57 ± 0.80
- C min (trough plasma concentration) ([2]; patients, oral 50 mg/day, Day 1 (n = 6), mean ± SD): 671 ± 517 ng/mL
- CL/F ([2]; patients, oral 50 mg/day, Day 1, n = 5, mean ± SD): 1.48 ± 0.97 L/h
- C min (trough plasma concentration) [2, 12]: 701 ± 462 ng/mL
- CL/F [2, 12]: 1.69 ± 0.47 L/h
- R, accumulation ratio (AUC0–24 on day 28/AUC0–24 on day 1) [2, 12]: 1.27 and 1.27 ± 0.37
- GI50 [3]: 380 nM
- inhibition at 0.1 µM (Lck): 33.7%
- Inhibition at 100 nmol/L (p381): –2.5%
- inhibition at 0.1 µM [4]: > 90%
- Inhibition of phosphorylation of AKT downstream to IGF‐1R or IR [5]: inhibited phosphorylation of AKT
- Cell cycle distribution ([6]; higher concentrations of 1200 and 2000 nmol/L): G1 and G2/M phase accumulations
- Cell cycle distribution ([6]; lower concentrations of 120 and 400 nmol/L): G1 phase accumulation
- Inhibition of in vivo IGF‐1‐induced tyrosine phosphorylation of IGF‐R [7]: inhibited
- Median progression‐free survival (advanced solid tumors; 37.5 mg/day): 65.0 days
- Patients with stable disease (advanced solid tumors; 37.5 mg/day): 1 n
- Median progression‐free survival (advanced solid tumors; 50 mg/day): 141 days
- Patients with stable disease (advanced solid tumors; 50 mg/day): 3 n
- Complete or partial responses (advanced solid tumors; 10 patients evaluable for response): no complete or partial responses
- Patients with stable disease (advanced solid tumors; 10 patients evaluable for response, both doses): 40%
- Median progression‐free survival (advanced solid tumors; overall): 66.5 days
- inhibition at 0.1 µM (Met): 33.8%
- Anorexia, treatment‐related, Grade 1–2 [8]: 2 (28.6) No. of patients (%)
- Anorexia, treatment‐related, Grade 3 [8]: 0 (0.0) No. of patients (%)
- Constipation, treatment‐related, Grade 1–2 [8]: 1 (14.3) No. of patients (%)
- Constipation, treatment‐related, Grade 3 [8]: 0 (0.0) No. of patients (%)
- Decreased appetite, treatment‐related, Grade 1–2 [8]: 0 (0.0) No. of patients (%)
- Decreased appetite, treatment‐related, Grade 3 [8]: 0 (0.0) No. of patients (%)
- Diarrhea, treatment‐related, Grade 1–2 [8]: 0 (0.0) No. of patients (%)
- Diarrhea, treatment‐related, Grade 3 [8]: 0 (0.0) No. of patients (%)
- Dizziness, treatment‐related, Grade 1–2 [8]: 1 (14.3) No. of patients (%)
- Dizziness, treatment‐related, Grade 3 [8]: 0 (0.0) No. of patients (%)
- Fatigue, treatment‐related, Grade 1–2 [8]: 4 (57.1) No. of patients (%)
- Fatigue, treatment‐related, Grade 3 [8]: 0 (0.0) No. of patients (%)
- Hyperglycemia, treatment‐related, Grade 1–2 [8]: 1 (14.3) No. of patients (%)
- Hyperglycemia, treatment‐related, Grade 3 [8]: 0 (0.0) No. of patients (%)
- Mucosal inflammation, treatment‐related, Grade 1–2 [8]: 1 (14.3) No. of patients (%)
